# Hits are enriched below; roughly 2.4% of the tested compounds scored in any of these assays.
# MT1-MMP act inh – MT1-MMP (human) activation inhibition. HT1080 RFP-PRO-GFP cells, GFP/RFP ratio fluorescence, overnight; percent of plate control window, DMSO zero. GFP/RFP ratio change, % at 20 µM. actives 0.061% (n = 360,000). AID 651647;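 active = GFP/RFP ratio change of at least 30% with cell ATP level not reduced by more than half and red fluorescence within 50% of control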
#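 Compound: 20 µM single dose, 1% DMSO / System: HT1080 RFP-PRO-GFP cells / Controls: DMSO and RFP-L50D-GFP cell wells / Read-out basis: GFP/RFP fluorescence ratio / Schedule: overnight compound exposure at 37 °C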
# DAGLB inh – blocks human DAGLB lipase activity; HEK293T DAGLB membrane lysate, EnzChek fluorogenic substrate; inhibition, % at 5.17 µM; actives 0.059% (n = 340,000); in the data active = inhibition above about 34%;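 also: 0% = enzyme with vehicle and 100% = wells lacking enzyme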
# Myeloid diff 2 – promotes myeloid progenitor differentiation | ER-HoxA9 myeloid progenitors, lysozyme-GFP differentiation, flow cytometry | actives 1% (n = 360,000) | calls only at 10 µM;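 active = normalized GFP-positive differentiation at or above the plate's own cutoff, the solvent-only control mean plus 3 SD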;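 also: cells exposed to compound for four days before flow analysis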
# SENP1 FRET inh – inhibitors of human SENP1 SUMO protease catalytic domain. AID 624204. inhibition, % at 10 µM. recombinant SENP1 catalytic domain, CyPet-SUMO1-YPet FRET cleavage. Q9P0U3. actives 0.21% (n = 360,000);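 active = inhibition at least 30% at 10 µM, raw YFP signal under a set limit, fluorescence ratio 0.5 to 1.5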;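 also: 0% = enzyme with DMSO and 100% = no enzyme wells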
# Target sequence (Q9P0U3 419-644 limits assumed): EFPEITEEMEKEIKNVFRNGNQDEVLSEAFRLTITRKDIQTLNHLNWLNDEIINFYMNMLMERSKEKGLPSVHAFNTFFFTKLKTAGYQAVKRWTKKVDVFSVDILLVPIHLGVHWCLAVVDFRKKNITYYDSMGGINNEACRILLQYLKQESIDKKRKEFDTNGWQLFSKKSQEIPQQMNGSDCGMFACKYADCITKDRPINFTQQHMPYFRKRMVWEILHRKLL
#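 Material: hSENP1 catalytic domain, recombinant; medium: Tris pH 8 with BME, BSA, NP40 and catalase; compound: single concentration of 10 µM compound, 0.5% DMSO final; technique: FRET read of cyan and yellow fluorescence; timing: 50 min enzyme reaction, room temperature, light-protected; reagent: SFCypet-SUMO1-SFYpet substrate at 25 nM; control set: no-enzyme low, enzyme-DMSO high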
# MIN6 prolif – inducers of beta-cell replication in MIN6 cells; proliferation, % at 10 µM; actives 0.29% (n = 330,000); MIN6 cells proliferation, ATPlite luminescence, 48 h; cells starved in 0.2% serum; 100% = growth in 10% serum;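 active = compounds whose signal lies at least 3.5 SD above the mean of all wells on their plate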;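 also: 0% = DMSO-treated cells in low-serum medium and 100% = 10% serum control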
# CendR NRP1 mod – modulators of CendR peptide binding to human neuropilin-1 | O14786 | FAM-RPARPAR peptide binding to NRP-1, fluorescence polarization | inhibition, % at 25 µM | actives 0.85% (n = 360,000) | AID 602438;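 active = inhibition or corrected inhibition above about 18%, plus a signal ratio from 0.5 to 1.5, limit read from the data, passing the limit was not always enough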
# Myeloid diff CP1 – compounds promoting myeloid differentiation; calls only; AID 651706; actives 2% (n = 2,300); ER-HoxA9 myeloid progenitors, GFP/Mac1 double-positive flow; shares compounds with Myeloid diff 2;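 active = share of green or green-and-red cells above 9 and 9% in run 1 or 4 and 3% in run 2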
# GFP autofluor – compound fluorescence in myeloid differentiation counter-screen; shares compounds with Myeloid diff 2; ER-HoxA9 myeloid progenitors, no estrogen, GFP autofluorescence flow cytometry; vehicle wells 0%, positive control 100%; fluorescence response, % (concentration not given with the values); actives 7.4% (n = 2,300);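 active = over 5% cells positive for green fluorescent reporter, or over 2% positive for both it and APC stain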;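 also: range taken on the double positive population between DMSO and positive control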
# * = called active by the depositor; i = inactive; nt = not tested or not shown; + = active, no number.
SMILES,MT1-MMP act inh,DAGLB inh,Myeloid diff 2,SENP1 FRET inh,MIN6 prolif,CendR NRP1 mod,Myeloid diff CP1,GFP autofluor
Cc1cccc(-n2c(C)cc(C=C3C(=O)c4ccccc4C3=O)c2C)c1,0.6,-1.5,i,-28.4,-2.8,130.5,i,0.0
CC(=O)N1c2ccccc2NC2=C(C(=O)CCC2)C1c1ccco1 (stereo unspecified),nt,-2.0,i,-2.0,5.0,17.3,nt,nt
Cc1ccc(C(=O)OCC(=O)Nc2cc(S(C)(=O)=O)ccc2Cl)cc1S(=O)(=O)N1CCCCC1,2.9,-1.0,i,-0.7,0.6,-4.5,nt,nt
COc1cc(OC)c2c(-c3cccc(-c4ccc(O)cc4)c3)cc(=O)oc2c1,-2.2,-1.6,+,3.1,nt,-17.3,i,4.9
Cc1ccccc1/C=C/c1nc2ccccc2c(=O)n1Cc1ccccc1,1.2,1.1,i,3.4,-2.8,-6.8,nt,nt
NC(c1cccc(F)c1)c1nc(-c2ccc(Cl)cc2)cs1 (stereo unspecified),-1.4,nt,i,-0.7,nt,2.7,nt,nt
C=CCN(C(C(=O)OC)C(C)C)S(=O)(=O)CCNCc1ccccc1 (stereo unspecified),0.7,-3.7,i,1.0,nt,-0.9,nt,nt
COc1ccc(S(=O)(=O)N2CCN(CCOc3ccccc3Cl)CC2)cc1OC,12.3,-4.2,i,-0.6,1.5,13.6,i,0.0
COc1ccc(NC(C)=O)cc1NC(=O)c1cccc(S(=O)(=O)N2CCc3ccccc32)c1,3.0,3.1,i,0.4,-2.8,-9.2,nt,nt
O=C(NCc1ccccc1Cl)C1CCCN(C(=O)Nc2ccc(F)cc2)C1 (stereo unspecified),-2.0,-3.1,i,2.3,-3.5,0.8,nt,nt
CC(c1ccccc1)N1C(=O)CC(Sc2ncccc2C(=O)O)C1=O (stereo unspecified),10.7,2.7,nt,4.4,-1.7,12.4,i,3.4
CC(C)(C)OC(=O)N(CCc1ccccc1)Cc1ccccc1OCc1cccc(NC(=O)C2CC2)c1,7.9,-19.4,+,-1.5,nt,-1.9,i,0.5
CC(C)=CCC[C@](C)(O[C@@H]1O[C@H](CO[C@@H]2OC[C@H](O[C@@H]3OC[C@@H](O)[C@H](O)[C@H]3O)[C@H](O)[C@H]2O)[C@@H](O)[C@H](O)[C@H]1O)C1CC[C@]2(C)C1[C@H](O)CC1[C@@]3(C)CC[C@H](O)C(C)(C)C3[C@@H](O)C[C@]12C (stereo partly specified),-1.9,-2.6,i,-0.4,2.7,-0.2,nt,nt
Cc1nc2ccccn2c1C(=O)/C=C/c1ccc(F)cc1,-9.0,1.1,i,-0.6,-2.8,-10.6,i,0.3
CN(C)c1ncnc2c1ncn2C1OC(CO)C(O)C1O (stereo unspecified),15.6,-1.1,+,-1.6,-3.4,0.8,i,0.0
O=C(Nc1ccccc1N1CCOCC1)c1cccc2c(Br)cccc12,-8.7,2.9,+,0.1,0.6,17.1,i,0.0
COC(=O)c1ccc(N2CCN(C)CC2)c(NC(=O)c2sc3ccccc3c2Cl)c1,0.5,-1.1,i,-4.8,nt,2.8,nt,nt
CC(C)N(C(=O)[C@H]1C[C@H](CC(=O)NCCC2=CCCCC2)C(=O)N2CCc3c([nH]c4cc(-c5ccco5)ccc34)[C@]12C)C(C)C,-9.3,-0.7,i,-7.9,nt,-16.0,i,3.2
O=C(Nc1cc(S(=O)(=O)N2CCCC2)ccc1OCC(F)(F)F)c1ccncc1,3.1,-1.5,i,2.6,nt,0.0,nt,nt
NC(=O)C1CCN(C(=O)C2(NC(=O)Nc3cccc(F)c3)CCCCC2)CC1,-1.6,0.3,i,1.4,0.0,-3.3,nt,nt
CCOc1ccc(CCN2C(=S)N([C@@H](CC(C)C)CN3CCCC3CN3C(=S)NC[C@@H]3CC(C)C)C[C@@H]2Cc2ccc(O)cc2)cc1 (stereo partly specified),0.1,-6.4,i,-0.1,nt,-5.0,nt,nt
Cc1ccc(C2(c3noc(CN(C)CCCN4CCOCC4)n3)CCCC2)cc1,nt,nt,nt,nt,-0.2,nt,nt,nt
CCOC(=O)CSc1ccc2ccccc2n1,-3.8,-1.7,i,1.0,0.2,16.8,nt,nt
Cc1ccc(-c2nnc(N(C)C(=O)c3cccnc3)s2)cc1,0.2,-9.6,i,3.6,-3.4,-3.8,i,0.0
COc1ccc(S(=O)(=O)Nc2cccc3c2O[C@H](CN(C)Cc2ccncc2)[C@@H](C)CN([C@H](C)CO)C3=O)cc1,1.8,3.6,i,-0.2,-1.2,-1.3,nt,nt
SMILES,MT1-MMP act inh,DAGLB inh,Myeloid diff 2,SENP1 FRET inh,MIN6 prolif,CendR NRP1 mod,Myeloid diff CP1,GFP autofluor
O=C(O)C1CCCN1c1ncnc2c1oc1ccccc12 (stereo unspecified),17.9,3.4,+,1.4,0.9,-8.7,i,6.6*
C1=C(c2ccc(-c3ccccc3)cc2)Nc2ncnn2C1c1ccco1 (stereo unspecified),-174.8,-97.2,i,-16.6,nt,144.4,nt,nt
COc1ccc(C2N(c3ccc(C)cc3)CCN2c2ccc(C)cc2)cc1O,4.2,-14.0,i,-1.0,-2.4,6.2,i,0.0
CCC(C)NC(=O)CN1C(=O)c2cccc3cccc1c23 (stereo unspecified),-0.3,2.6,i,-11.0,-0.5,13.2,nt,nt
COC(C/C=C/[C@H](O)[C@@H](C)OCc1ccccc1)OC,-1.6,-1.6,i,0.3,-0.4,1.7,nt,nt
CN(Cc1ccccc1)C(=O)c1ccc(NC(=O)Cc2cccc(NC(=O)C3CCCN(C(=O)C4CCCCC4)C3)c2)cc1 (stereo unspecified),2.4,-4.3,i,2.7,-4.1,24.1,i,0.0
COc1cccc(/C=N/Nc2ccc([N+](=O)[O-])cc2)c1O,-7.4,4.3,i,-23.1,0.4,-24.3,nt,nt
CSC1=NSC2=NC(=O)/C(=C/c3coc4ccc(O)cc4c3=O)C(=N)N12,-48.5,-46.3,+,-22.6,0.0,136.6,i,1.6
Nc1c(C(=O)Nc2ccc(S(=O)(=O)N3CCCC3)cc2)sc2nc3ccc(OC(F)(F)F)cc3cc12,-137.9,6.5,i,2.5,-2.5,-108.7,nt,nt
O=C(O)c1cccc(NC2=Nc3cccc4cccc2c34)c1,0.3,-1.3,i,-37.8,-2.1,-14.2,nt,nt
C/C(O)=c1/ccc2cccc3nc(C)nc1c23,-97.7,-1.1,+,-21.2,-4.5,-46.8,i,8.4*
CN1/C(=C\P(=O)(N(C)C)N(C)C)C(C)(C)c2ccccc21,99.4,-0.8,+,-0.8,-4.6,-69.8,i,81.8*
Cc1ccc(CNC(=O)CC(C)S(=O)(=O)c2ccc3c(c2)NC(=O)CO3)cc1 (stereo unspecified),-1.2,2.0,i,-0.3,-1.6,12.3,nt,nt
COc1cc(C=NCc2ccccc2)ccc1O,0.1,2.7,i,-3.4,nt,0.2,nt,nt
COc1ccc(CN2CCC[C@]3(N[C@H](c4ccc(C)cc4)[C@@H]4C(=O)N(Cc5ccccc5)C(=O)[C@@H]43)C2=O)cc1,-0.3,-4.0,i,1.4,nt,3.6,i,0.0
CC(=O)N(C)C(c1ccc(N(C)C)cc1)c1nnnn1-c1c(C)cccc1C (stereo unspecified),3.0,1.1,i,1.6,0.0,1.3,nt,nt
O=C(COC(=O)c1cccnc1Cl)Nc1ccc2c(c1)OCCO2,3.5,-2.0,+,-0.4,-3.2,-1.1,i,0.0

# Bioassay records: PubChem, several laboratories
